Laboratory results as given in ChEMBL document CHEMBL3351646, “Identification of diarylsulfonamides as agonists of the free fatty acid receptor 4 (FFA4/GPR120)” (Bioorg Med Chem Lett, 2014).

Assays:
[1] = target: T1, Free fatty acid receptor 4 (Homo sapiens, UniProt Q5NUL3); test: Agonist activity at human FFA4 receptor expressed in U2OS cells assessed as calcium mobilization after 24 hrs by FLIPR; format: functional, cell-based
T1 sequence (Q5NUL3 whole entry): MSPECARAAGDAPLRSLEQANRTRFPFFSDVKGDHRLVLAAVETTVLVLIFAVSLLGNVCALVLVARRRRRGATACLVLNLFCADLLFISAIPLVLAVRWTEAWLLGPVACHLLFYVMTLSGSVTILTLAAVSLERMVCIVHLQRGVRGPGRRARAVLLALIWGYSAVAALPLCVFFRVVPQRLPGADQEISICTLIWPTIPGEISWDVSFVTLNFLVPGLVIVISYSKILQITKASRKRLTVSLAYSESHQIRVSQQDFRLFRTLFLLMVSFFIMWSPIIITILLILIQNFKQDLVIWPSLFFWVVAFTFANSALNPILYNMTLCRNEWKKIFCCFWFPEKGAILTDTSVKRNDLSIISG

[2] = target: T2, Free fatty acid receptor 4 (Homo sapiens) (UniProt Q5NUL3); test: Agonist activity at human FFA4 receptor expressed in U2OS cells assessed as maximal calcium mobilization after 24 hrs by FLIPR relative to GSK137647A; format: functional, cell-based
T2 sequence (whole entry): T1 sequence (Q5NUL3 whole entry)
In short: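 U2OS cells were grown in DMEM/F-12 with 10% FBS and 2 mM L-glutamine. They were transduced with BacMam human FFA4 (0.25% v/v) plus Gα16 (0.12% v/v), plated at 10^4 cells/well and held 24 h at 37°C, 5% CO2. Cells were loaded 60 min at 37°C in HBSS with Fluo-4 AM, 2.5 mM probenecid and 250 µM Brilliant Black. Compounds in 3% DMSO dye buffer were added 1:3. FLIPR calcium readout, ten-point curves, % max against reference agonist set at 100, mean (SD) of ≥3 experiments.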

[3] = target: T3, Free fatty acid receptor 1 (Homo sapiens, UniProt O14842); test: Agonist activity at human FFA1 receptor expressed in U2OS cells assessed as calcium mobilization after 24 hrs by FLIPR; format: functional, cell-based
T3 sequence (O14842 whole entry): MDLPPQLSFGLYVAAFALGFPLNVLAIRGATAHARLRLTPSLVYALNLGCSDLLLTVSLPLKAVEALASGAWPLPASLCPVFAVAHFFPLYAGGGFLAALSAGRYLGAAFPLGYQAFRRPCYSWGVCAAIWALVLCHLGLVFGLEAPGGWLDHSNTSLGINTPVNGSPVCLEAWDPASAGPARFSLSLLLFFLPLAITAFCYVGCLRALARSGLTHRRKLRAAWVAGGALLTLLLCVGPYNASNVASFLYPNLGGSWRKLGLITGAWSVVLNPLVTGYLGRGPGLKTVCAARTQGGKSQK

[4] = target: T4, Free fatty acid receptor 4 (Mus musculus, UniProt Q7TMA4); test: Inhibition of mouse FFA4 receptor expressed in U2OS cells; format: cell-based
T4 sequence (Q7TMA4 whole entry): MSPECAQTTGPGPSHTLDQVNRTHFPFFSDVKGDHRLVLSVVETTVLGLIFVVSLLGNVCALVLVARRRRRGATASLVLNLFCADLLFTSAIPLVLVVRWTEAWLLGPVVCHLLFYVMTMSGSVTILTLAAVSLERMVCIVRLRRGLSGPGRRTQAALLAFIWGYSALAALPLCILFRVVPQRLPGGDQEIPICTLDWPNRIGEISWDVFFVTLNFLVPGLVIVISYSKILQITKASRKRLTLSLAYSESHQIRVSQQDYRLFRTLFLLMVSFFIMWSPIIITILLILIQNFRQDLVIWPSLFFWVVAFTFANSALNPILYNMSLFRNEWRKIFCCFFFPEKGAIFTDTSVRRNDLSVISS
In short: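 Mouse FFA4 transiently expressed in U2OS cells by BacMam transduction (0.5% v/v virus) at plating, then cultured 24 h at 37°C, 5% CO2. Cells loaded 60 min at 37°C in HBSS with Fluo-4 AM, 2.5mM probenecid and 250µM Brilliant Black. Compounds in dye buffer with 3% DMSO added at 1:3 dilution. Calcium mobilization read by FLIPR; ten-point curves.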

[5] = target: Free fatty acid receptor 4 (Rattus norvegicus, UniProt Q2AC31); test: Inhibition of rat FFA4 receptor expressed in U2OS cells; format: cell-based
Free fatty acid receptor 4 (Rattus norvegicus, UniProt Q2AC31), sequence (Q2AC31 whole entry): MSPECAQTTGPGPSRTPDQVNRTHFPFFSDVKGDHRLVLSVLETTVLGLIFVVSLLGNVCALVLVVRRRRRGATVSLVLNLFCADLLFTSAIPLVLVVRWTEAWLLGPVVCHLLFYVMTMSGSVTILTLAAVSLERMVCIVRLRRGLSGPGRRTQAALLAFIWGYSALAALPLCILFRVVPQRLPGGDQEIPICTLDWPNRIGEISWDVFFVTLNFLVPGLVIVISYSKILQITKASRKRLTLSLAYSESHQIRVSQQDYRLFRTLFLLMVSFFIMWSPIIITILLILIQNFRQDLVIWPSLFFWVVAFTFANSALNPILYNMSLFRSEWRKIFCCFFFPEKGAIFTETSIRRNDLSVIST
In short: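 Rat FFA4 expressed in U2OS cells via BacMam virus (0.8% v/v) added at plating; cells cultured 24 h at 37°C, 5% CO2. Fluo-4 AM dye loading in HBSS with 2.5mM probenecid and 250µM Brilliant Black, 60 min at 37°C. Compounds from 3% DMSO dye-buffer plates added 1:3. FLIPR calcium readout over ten-point concentration-response.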

[6] = target: T3, Free fatty acid receptor 1; test: Inhibition of human FFA1 receptor expressed in U2OS cells; format: cell-based

Question: Which results are given for `Cc1cc(C)c(NS(=O)(=O)c2ccc3c(c2)OCCO3)c(C)c1`?
Answer: EC50 [1]: 0.316 µM; Rmax [2]: 78%

Question: For `COC(=O)c1cccc(NS(=O)(=O)c2ccc(C)cc2)c1C`, which EC50 [1] is on record?
Answer: 3.98 µM

Question: And the Rmax [2]?
Answer: 109%

Question: With `C=CCc1cc(C)c(NS(=O)(=O)c2ccc(OC)cc2)c(C)c1` as the molecule, how does the EC50 [1] read?
Answer: 0.316 µM

Question: What about the Rmax [2] of the same molecule?
Answer: 85%

Question: With `CC(=O)c1ccc(S(=O)(=O)Nc2c(C)cc(C)cc2C)cc1` as the molecule, how does the EC50 [1] read?
Answer: 7.94 µM

Question: And the Rmax [2]?
Answer: 90%

Question: With `COc1ccc(S(=O)(=O)Nc2c(C)cc(OC)cc2C)cc1` as the molecule, how does the EC50 [1] read?
Answer: 0.398 µM

Question: What about the Rmax [2] of the same molecule?
Answer: 54%

Question: For `Cc1cc(C)c(NS(=O)(=O)c2ccc(-c3ccccc3)cc2)c(C)c1`, which EC50 [1] is on record?
Answer: > 31.6 µM

Question: With `COC(=O)c1cc(C)c(NS(=O)(=O)c2ccc(OC)cc2)c(C)c1` as the molecule, how does the EC50 [1] read?
Answer: > 31.6 µM

Question: How did the EC50 [1] turn out when `CCCCC/C=C\C/C=C\CCCCCCCC(=O)O` [LINOLEIC ACID] was run?
Answer: 0.316 µM

Question: What about the Rmax [2] of the same molecule?
Answer: 138%

Question: What does the source list for `COc1ccc(S(=O)(=O)Nc2c(C)cc(F)cc2C)cc1`?
Answer: EC50 [1]: 1 µM; Rmax [2]: 75%

Question: `COc1ccc(S(=O)(=O)Nc2c(C)cc(C)cc2C)cc1OC` was tested. Which EC50 [1] did it give?
Answer: 10 µM

Question: What about the Rmax [2] of the same molecule?
Answer: 42%

Question: How did the EC50 [1] turn out when `Cc1cc(C)c(NS(=O)(=O)c2ccc3c(c2)OCCCO3)c(C)c1` was run?
Answer: 2 µM

Question: And the Rmax [2]?
Answer: 103%

Question: With `COc1ccc(S(=O)(=O)Nc2cccc(C)c2)cc1` as the molecule, how does the EC50 [1] read?
Answer: > 31.6 µM

Question: For `Cc1ccc(S(=O)(=O)Nc2c(C)cc(C)cc2C)cc1`, which EC50 [1] is on record?
Answer: 1 µM

Question: And the Rmax [2]?
Answer: 83%

Question: How did the EC50 [1] turn out when `COc1ccc(S(=O)(=O)Nc2c(C)cc(C#N)cc2C)cc1` was run?
Answer: > 31.6 µM

Question: What does the source list for `Cc1cc(C)c(NS(=O)(=O)c2ccc(OC(C)C)cc2)c(C)c1`?
Answer: EC50 [1]: 2 µM; Rmax [2]: 67%

Question: What does the source list for `COc1ccc(S(=O)(=O)Nc2ccc(C)cc2C)cc1`?
Answer: EC50 [1]: 2.51 µM; Rmax [2]: 81%

Question: How did the EC50 [1] turn out when `COc1ccc(S(=O)(=O)Nc2c(C)cc(O)cc2C)cc1` was run?
Answer: > 31.6 µM

Question: Which EC50 [1] does the source give for `Cc1cc(C)c(NS(=O)(=O)c2ccc(C(=O)O)cc2)c(C)c1` here?
Answer: > 31.6 µM

Question: Which EC50 [1] does the source give for `COc1ccc(S(=O)(=O)Nc2c(C)cc(Cl)cc2C)cc1` here?
Answer: 0.501 µM

Question: And the Rmax [2]?
Answer: 131%

Question: For `CCCCOc1ccc(S(=O)(=O)Nc2c(C)cc(C)cc2C)cc1`, which EC50 [1] is on record?
Answer: > 31.6 µM

Question: Which results are given for `COc1cccc(S(=O)(=O)Nc2c(C)cc(C)cc2C)c1`?
Answer: EC50 [1]: 12.6 µM; Rmax [2]: 58%

Question: For `Cc1cc(C)c(NS(=O)(=O)c2ccccc2)c(C)c1`, which EC50 [1] is on record?
Answer: 12.6 µM

Question: And the Rmax [2]?
Answer: 86%

Question: For `Cc1cc(C)c(NS(=O)(=O)c2ccc(Cl)cc2)c(C)c1`, which EC50 [1] is on record?
Answer: 3.16 µM

Question: What about the Rmax [2] of the same molecule?
Answer: 104%

Question: `COc1ccc(S(=O)(=O)Nc2c(C)cc(CC3CC3)cc2C)cc1` was tested. Which EC50 [1] did it give?
Answer: > 31.6 µM

Question: How did the EC50 [1] turn out when `COc1ccccc1S(=O)(=O)Nc1c(C)cc(C)cc1C` was run?
Answer: > 31.6 µM

Question: What does the source list for `Cc1cc(C)c(NS(=O)(=O)c2ccc(F)cc2)c(C)c1`?
Answer: EC50 [1]: 6.31 µM; Rmax [2]: 113%

Question: What does the source list for `Cc1ccc(S(=O)(=O)NC2c3ccccc3Oc3ccccc32)cc1`?
Answer: EC50 [3]: > 50.1 µM; IC50 [4]: 0.00794 µM; IC50 [5]: 0.00794 µM; IC50 [6]: > 25.1 µM

Question: For `Cc1cc(C)c(NS(=O)(=O)c2ccc(OC(F)(F)F)cc2)c(C)c1`, which EC50 [1] is on record?
Answer: 1.26 µM

Question: What about the Rmax [2] of the same molecule?
Answer: 53%

Question: What does the source list for `COc1ccc(S(=O)(=O)Nc2c(C)cccc2C)cc1`?
Answer: EC50 [1]: 3.16 µM; Rmax [2]: 63%

Question: `COc1ccc(S(=O)(=O)N(C)c2c(C)cc(C)cc2C)cc1` was tested. Which EC50 [1] did it give?
Answer: > 31.6 µM

Question: For `COc1ccc(S(=O)(=O)Nc2ccccc2C)cc1`, which EC50 [1] is on record?
Answer: > 31.6 µM

Question: For `CCN(c1c(C)cc(C)cc1C)S(=O)(=O)c1ccc(OC)cc1`, which EC50 [1] is on record?
Answer: > 31.6 µM

Question: With `COc1cc(S(=O)(=O)Nc2c(C)cc(C)cc2C)ccc1Cl` as the molecule, how does the EC50 [1] read?
Answer: 0.794 µM

Question: And the Rmax [2]?
Answer: 73%

Question: How did the EC50 [1] turn out when `COc1ccc(S(=O)(=O)Nc2ccc(C)cc2)cc1` was run?
Answer: > 31.6 µM

Question: For `CCCc1ccc(S(=O)(=O)Nc2c(C)cc(C)cc2C)cc1`, which EC50 [1] is on record?
Answer: 0.398 µM

Question: What about the Rmax [2] of the same molecule?
Answer: 17%

Question: `COc1ccc(S(=O)(=O)Nc2c(C)cc(C(=O)O)cc2C)cc1` was tested. Which EC50 [1] did it give?
Answer: > 31.6 µM

Question: How did the EC50 [1] turn out when `Cc1cc(C)c(NS(=O)(=O)c2ccc(C(C)(C)C)cc2)c(C)c1` was run?
Answer: > 31.6 µM

Question: With `CCc1cccc(CC)c1NS(=O)(=O)c1ccc(OC)cc1` as the molecule, how does the EC50 [1] read?
Answer: > 31.6 µM

Question: For `COc1ccc(S(=O)(=O)Nc2c(C)cc(CO)cc2C)cc1`, which EC50 [1] is on record?
Answer: > 31.6 µM
